Reference: ChEMBL document CHEMBL1649571, “In vitro activity of TR-700, the active ingredient of the antibacterial prodrug TR-701, a novel oxazolidinone antibacterial agent” (2009)
≈ marks a conversion by molar mass, not a printed value.

Assays:
Type in all cases: functional
[1] = system: Porphyromonas asaccharolytica; test: Antibacterial activity against Porphyromonas asaccharolytica by CLSI M11-A7 agar dilution method
Summary of the method: (§1)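 Recent (2005 to 2008) clinical isolates. Anaerobes grown 48 h in an anaerobic glove box, with inoculum suspensions made in prereduced broth inside the box. A Steers replicator stamped the inoculum onto drug-supplemented agar. After absorption, plates were incubated 48 h at 37°C, then removed from the box and the MIC read. QC strains were run against the CLSI ranges.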

[2] = system: Bacteroides thetaiotaomicron; test: Antibacterial activity against Bacteroides thetaiotaomicron by CLSI M11-A7 agar dilution method; summary of the method: as §1
Prevotella sp. = test: Antibacterial activity against Prevotella sp. by CLSI M11-A7 agar dilution method; summary of the method: as §1
Parvimonas micra = test: Antibacterial activity against Peptostreptococcus micros by CLSI M11-A7 agar dilution method; summary of the method: as §1
Phocaeicola vulgatus = test: Antibacterial activity against Bacteroides vulgatus by CLSI M11-A7 agar dilution method; summary of the method: as §1
Clostridium perfringens = test: Antibacterial activity against Clostridium perfringens by CLSI M11-A7 agar dilution method
Summary of the method: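 Reference agar dilution MIC on recent (2005–2008) clinical isolates. Cultures grown 48 h in an anaerobic glove box; inoculum suspended in prereduced broth inside the box and stamped by Steers replicator onto drug-supplemented agar. Plates incubated 48 h at 37°C before MIC reading. QC strains run alongside, required to fall within CLSI ranges.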

Bacteroides ovatus = test: Antibacterial activity against Bacteroides ovatus by CLSI M11-A7 agar dilution method; summary of the method: as §1
[3] = system: Peptostreptococcus anaerobius; test: Antibacterial activity against Peptostreptococcus anaerobius by CLSI M11-A7 agar dilution method; summary of the method: as §1
Bacteroides fragilis = test: Antibacterial activity against Bacteroides fragilis by CLSI M11-A7 agar dilution method; summary of the method: as §1
Streptococcus agalactiae = test: Antibacterial activity against Streptococcus agalactiae by CLSI M7-A7 broth microdilution method
Summary of the method: (§2)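 Reference broth microdilution MIC under aerobic conditions on recent (2005–2008) clinical isolates from U.S. and non-U.S. sites. QC strains run alongside, required to fall within published CLSI ranges.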

Staphylococcus aureus [4] = test: Antibacterial activity against methicillin-susceptible Staphylococcus aureus by CLSI M7-A7 broth microdilution method; summary of the method: as §2
Staphylococcus aureus [5] = test: Antibacterial activity against methicillin-resistant Staphylococcus aureus by CLSI M7-A7 broth microdilution method; summary of the method: as §2
Moraxella catarrhalis = test: Antibacterial activity against Moraxella catarrhalis by CLSI M7-A7 broth microdilution method
Summary of the method: (§3)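 Recent (2005 to 2008) clinical isolates from U.S. (80%) and non-U.S. (20%) sites. Aerobic MICs were determined by CLSI reference broth microdilution, with quality control strains checked against the published CLSI ranges.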

Streptococcus pneumoniae [6] = test: Antibacterial activity against penicillin-susceptible Streptococcus pneumoniae by CLSI M7-A7 broth microdilution method; summary of the method: as §2
Staphylococcus aureus [7] = test: Antibacterial activity against community-acquired methicillin-resistant Staphylococcus aureus by CLSI M7-A7 broth microdilution method; summary of the method: as §2
Enterococcus faecalis [8] = test: Antibacterial activity against vancomycin-resistant Enterococcus faecalis by CLSI M7-A7 broth microdilution method; summary of the method: as §2
[9] = system: Staphylococcus epidermidis; test: Antibacterial activity against methicillin-susceptible Staphylococcus epidermidis by CLSI M7-A7 broth microdilution method
Enterococcus faecium [10] = test: Antibacterial activity against vancomycin-susceptible Enterococcus faecium by CLSI M7-A7 broth microdilution method; summary of the method: as §2
Haemophilus influenzae = test: Antibacterial activity against Haemophilus influenzae by CLSI M7-A7 broth microdilution method; summary of the method: as §3
Streptococcus pneumoniae [11] = test: Antibacterial activity against penicillin-resistant Streptococcus pneumoniae by CLSI M7-A7 broth microdilution method; summary of the method: as §2
Enterococcus faecium [12] = test: Antibacterial activity against vancomycin-resistant Enterococcus faecium by CLSI M7-A7 broth microdilution method; summary of the method: as §2
Streptococcus pyogenes = test: Antibacterial activity against Streptococcus pyogenes by CLSI M7-A7 broth microdilution broth microdilution method; summary of the method: as §2
Streptococcus pneumoniae [13] = test: Antibacterial activity against penicillin-intermediate Streptococcus pneumoniae by CLSI M7-A7 broth microdilution method; summary of the method: as §2
Enterococcus faecalis [14] = test: Antibacterial activity against vancomycin-susceptible Enterococcus faecalis by CLSI M7-A7 broth microdilution method; summary of the method: as §2
[15] = system: Staphylococcus epidermidis; test: Antibacterial activity against methicillin-resistant Staphylococcus epidermidis by CLSI M7-A7 broth microdilution method; summary of the method: as §2

## Cc1ncc([N+](=O)[O-])n1CCO [METRONIDAZOLE]
[1]
  MIC50: 1 µg/mL (≈ 5.84 µM)
  MIC90: 1 µg/mL (≈ 5.84 µM)
[2]
  MIC50: 1 µg/mL (≈ 5.84 µM)
  MIC90: 1 µg/mL (≈ 5.84 µM)
Prevotella sp.
  MIC50: 0.5 µg/mL (≈ 2.92 µM)
  MIC90: > 32 µg/mL
Parvimonas micra
  MIC: ≤ 0.06 µg/mL
  MIC50: ≤ 0.06 µg/mL
  MIC90: > 32 µg/mL
Phocaeicola vulgatus
  MIC50: 0.25 µg/mL (≈ 1.46 µM)
  MIC90: 0.25 µg/mL (≈ 1.46 µM)
Clostridium perfringens
  MIC50: 1 µg/mL (≈ 5.84 µM)
  MIC90: > 32 µg/mL
Bacteroides ovatus
  MIC50: 1 µg/mL (≈ 5.84 µM)
  MIC90: 1 µg/mL (≈ 5.84 µM)
[3]
  MIC50: 0.5 µg/mL (≈ 2.92 µM)
  MIC90: 1 µg/mL (≈ 5.84 µM)
Bacteroides fragilis
  MIC50: 0.12 µg/mL (≈ 0.701 µM)
  MIC90: 1 µg/mL (≈ 5.84 µM)

## Cn1nnc(-c2ccc(-c3ccc(N4C[C@H](CO)OC4=O)cc3F)cn2)n1 [TEDIZOLID]
Streptococcus agalactiae
  MIC50: 0.25 µg/mL (≈ 0.675 µM)
  MIC90: 0.5 µg/mL (≈ 1.35 µM)
Staphylococcus aureus [4]
  MIC50: 0.5 µg/mL (≈ 1.35 µM)
  MIC90: 0.5 µg/mL (≈ 1.35 µM)
Staphylococcus aureus [5]
  MIC50: 0.5 µg/mL (≈ 1.35 µM)
  MIC90: 0.5 µg/mL (≈ 1.35 µM)
Moraxella catarrhalis
  MIC50: 2 µg/mL (≈ 5.4 µM)
  MIC90: 4 µg/mL (≈ 10.8 µM)
Streptococcus pneumoniae [6]
  MIC50: 0.25 µg/mL (≈ 0.675 µM)
  MIC90: 0.25 µg/mL (≈ 0.675 µM)
Staphylococcus aureus [7]
  MIC50: 0.5 µg/mL (≈ 1.35 µM)
  MIC90: 0.5 µg/mL (≈ 1.35 µM)
Enterococcus faecalis [8]
  MIC50: 0.5 µg/mL (≈ 1.35 µM)
  MIC90: 0.5 µg/mL (≈ 1.35 µM)
[1]
  MIC: 0.25 µg/mL (≈ 0.675 µM)
  MIC50: 0.25 µg/mL (≈ 0.675 µM)
  MIC90: 0.5 µg/mL (≈ 1.35 µM)
[2]
  MIC: 2 µg/mL (≈ 5.4 µM)
  MIC50: 2 µg/mL (≈ 5.4 µM)
  MIC90: 2 µg/mL (≈ 5.4 µM)
[9]
  MIC50: 0.25 µg/mL (≈ 0.675 µM)
  MIC90: 0.5 µg/mL (≈ 1.35 µM)
Enterococcus faecium [10]
  MIC50: 0.5 µg/mL (≈ 1.35 µM)
  MIC90: 1 µg/mL (≈ 2.7 µM)
Haemophilus influenzae
  MIC50: 8 µg/mL (≈ 21.6 µM)
  MIC90: 16 µg/mL (≈ 43.2 µM)
Streptococcus pneumoniae [11]
  MIC50: 0.25 µg/mL (≈ 0.675 µM)
  MIC90: 0.25 µg/mL (≈ 0.675 µM)
Prevotella sp.
  MIC50: 1 µg/mL (≈ 2.7 µM)
  MIC90: 4 µg/mL (≈ 10.8 µM)
Enterococcus faecium [12]
  MIC50: 0.5 µg/mL (≈ 1.35 µM)
  MIC90: 0.5 µg/mL (≈ 1.35 µM)
Streptococcus pyogenes
  MIC50: 0.25 µg/mL (≈ 0.675 µM)
  MIC90: 0.5 µg/mL (≈ 1.35 µM)
Parvimonas micra
  MIC50: 0.25 µg/mL (≈ 0.675 µM)
  MIC90: 0.5 µg/mL (≈ 1.35 µM)
Phocaeicola vulgatus
  MIC50: 2 µg/mL (≈ 5.4 µM)
  MIC90: 4 µg/mL (≈ 10.8 µM)
Clostridium perfringens
  MIC50: 0.5 µg/mL (≈ 1.35 µM)
  MIC90: 2 µg/mL (≈ 5.4 µM)
Bacteroides ovatus
  MIC50: 2 µg/mL (≈ 5.4 µM)
  MIC90: 8 µg/mL (≈ 21.6 µM)
Streptococcus pneumoniae [13]
  MIC50: 0.25 µg/mL (≈ 0.675 µM)
  MIC90: 0.25 µg/mL (≈ 0.675 µM)
Enterococcus faecalis [14]
  MIC50: 0.5 µg/mL (≈ 1.35 µM)
  MIC90: 1 µg/mL (≈ 2.7 µM)
[15]
  MIC50: 0.25 µg/mL (≈ 0.675 µM)
  MIC90: 0.5 µg/mL (≈ 1.35 µM)
[3]
  MIC50: 0.25 µg/mL (≈ 0.675 µM)
  MIC90: 0.5 µg/mL (≈ 1.35 µM)
Bacteroides fragilis
  MIC50: 4 µg/mL (≈ 10.8 µM)
  MIC90: 4 µg/mL (≈ 10.8 µM)

## CN[C@H](CC(C)C)C(=O)N[C@H]1C(=O)N[C@@H](CC(N)=O)C(=O)N[C@H]2C(=O)N[C@H]3C(=O)N[C@H](C(=O)N[C@H](C(=O)O)c4cc(O)cc(O)c4-c4cc3ccc4O)[C@H](O)c3ccc(c(Cl)c3)Oc3cc2cc(c3O[C@@H]2O[C@H](CO)[C@@H](O)[C@H](O)[C@H]2O[C@H]2C[C@](C)(N)[C@H](O)[C@H](C)O2)Oc2ccc(cc2Cl)[C@H]1O [VANCOMYCIN]
Streptococcus agalactiae
  MIC50: 0.5 µg/mL (≈ 0.345 µM)
  MIC90: 0.5 µg/mL (≈ 0.345 µM)
Staphylococcus aureus [4]
  MIC50: 1 µg/mL (≈ 0.69 µM)
  MIC90: 1 µg/mL (≈ 0.69 µM)
Staphylococcus aureus [5]
  MIC50: 1 µg/mL (≈ 0.69 µM)
  MIC90: 1 µg/mL (≈ 0.69 µM)
Streptococcus pneumoniae [6]
  MIC50: 0.25 µg/mL (≈ 0.173 µM)
  MIC90: 0.5 µg/mL (≈ 0.345 µM)
Staphylococcus aureus [7]
  MIC50: 4 µg/mL (≈ 2.76 µM)
  MIC90: 4 µg/mL (≈ 2.76 µM)
Enterococcus faecalis [8]
  MIC50: > 32 µg/mL
  MIC90: > 32 µg/mL
[9]
  MIC50: 2 µg/mL (≈ 1.38 µM)
  MIC90: 2 µg/mL (≈ 1.38 µM)
Enterococcus faecium [10]
  MIC50: 1 µg/mL (≈ 0.69 µM)
  MIC90: 1 µg/mL (≈ 0.69 µM)
Streptococcus pneumoniae [11]
  MIC50: 0.25 µg/mL (≈ 0.173 µM)
  MIC90: 0.5 µg/mL (≈ 0.345 µM)
Enterococcus faecium [12]
  MIC50: > 32 µg/mL
  MIC90: > 32 µg/mL
Streptococcus pyogenes
  MIC50: 0.5 µg/mL (≈ 0.345 µM)
  MIC90: 0.5 µg/mL (≈ 0.345 µM)
Streptococcus pneumoniae [13]
  MIC: 0.25 µg/mL (≈ 0.173 µM)
  MIC50: 0.25 µg/mL (≈ 0.173 µM)
  MIC90: 0.5 µg/mL (≈ 0.345 µM)
Enterococcus faecalis [14]
  MIC50: 1 µg/mL (≈ 0.69 µM)
  MIC90: 2 µg/mL (≈ 1.38 µM)
[15]
  MIC50: 2 µg/mL (≈ 1.38 µM)
  MIC90: 2 µg/mL (≈ 1.38 µM)
